Measurements from ChEMBL document CHEMBL2086276, “Synthesis and evaluation of mutual prodrugs of ibuprofen with menthol, thymol and eugenol” (Eur J Med Chem, 2012).

Legend:
[1] = test system: Rattus norvegicus; assay: Antiinflammatory activity in po dosed Wistar rat assessed as inhibition of carrageenan-induced paw edema at dose molecularly equivalent to ibuprofen administered 30 mins prior to carrageenan challenge measured after 3 hrs; assay type: functional
[2] = Chemical stability of the compound assessed as hydrolysis in HCl buffer at pH 1.2 by HPLC analysis; assay type: physicochemical
Summary of the method: (§1)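 Hydrolysis at 37 °C in sealed screw-cap vials in a water bath; pH 1.2 HCl, pH 7.4 phosphate or pH 10.0 NaOH buffer, 20 mM total buffer, ionic strength held at 0.5 M with KCl. Sampled at 15, 30, 60, 120, 240 min; ester and ibuprofen quantified by HPLC. Pseudo-first-order Kobs = 2.303/t·log(a/(a−x)); t1/2 = 0.693/Kobs.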

[3] = test system: Rattus norvegicus; assay: Antiinflammatory activity in po dosed Wistar rat assessed as inhibition of carrageenan-induced paw edema at dose molecularly equivalent to ibuprofen administered 30 mins prior to carrageenan challenge measured after 5 hrs; assay type: functional
[4] = test system: Rattus norvegicus; assay: Antiinflammatory activity in po dosed Wistar rat assessed as inhibition of carrageenan-induced paw edema at dose molecularly equivalent to ibuprofen administered 30 mins prior to carrageenan challenge measured after 1 hr; assay type: functional
[5] = Half life of the compound in NaOH buffer at pH 10 by HPLC analysis; assay type: physicochemical; summary of the method: as §1
[6] = Half life of the compound in phosphate buffer at pH 7.4; assay type: physicochemical; summary of the method: as §1
[7] = test system: Rattus norvegicus; assay: Antiinflammatory activity in po dosed Wistar rat assessed as inhibition of carrageenan-induced paw edema at dose molecularly equivalent to ibuprofen administered 30 mins prior to carrageenan challenge measured after 4 hrs; assay type: functional
[8] = test system: Rattus norvegicus; assay: Antiinflammatory activity in po dosed Wistar rat assessed as inhibition of carrageenan-induced paw edema at dose molecularly equivalent to ibuprofen administered 30 mins prior to carrageenan challenge measured after 2 hrs; assay type: functional
[9] = test system: Rattus norvegicus; assay: Antiinflammatory activity in po dosed Wistar rat assessed as inhibition of carrageenan-induced paw edema at dose molecularly equivalent to ibuprofen administered 30 mins prior to carrageenan challenge measured after 6 hrs; assay type: functional
[10] = Octanol-buffer partition coefficient, log P of the compound by HPLC analysis; assay type: physicochemical
Summary of the method: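 100 mg compound in 10 mL aqueous phase plus 10 mL octanol, shaken 1 h, left 2 h at 25 °C. Each phase quantified by HPLC: C18 column, […], 1.0 mL/min, UV 254 nm. Partition coefficient = organic-phase over aqueous-phase concentration; also computed in silico.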

[11] = test system: Rattus norvegicus; assay: Gastrotoxicity in 24 hrs fasted po dosed Wistar rat assessed as ulcer index at dose molecularly equivalent to ibuprofen after 6 hrs; assay type: toxicity, organism-based; conditions: in vivo
Summary of the method: (§2)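 Rats fasted 24 h, then dosed orally as suspension in 0.5% acacia, 150 mg/kg ibuprofen or molar equivalent of prodrug; n = 6 per group. Killed 6 h after dosing, food and water then ad libitum. Stomach opened, rinsed with 5 mL saline, inspected under magnifier, ulcers scored by severity; ulcer index is the group mean, ± SEM.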

[12] = test system: Rattus norvegicus; assay: Antiinflammatory activity in Wistar rat model assessed as inhibition of carrageenan-induced paw edema at 20 mg/kg, po administered 30 mins prior to carrageenan challenge measured after 6 hrs; assay type: functional
[13] = test system: Rattus norvegicus; assay: Antiinflammatory activity in Wistar rat model assessed as inhibition of carrageenan-induced paw edema at 20 mg/kg, po administered 30 mins prior to carrageenan challenge measured after 1 hr; assay type: functional
[14] = test system: Rattus norvegicus; assay: Antiinflammatory activity in Wistar rat model assessed as inhibition of carrageenan-induced paw edema at 20 mg/kg, po administered 30 mins prior to carrageenan challenge measured after 4 hrs; assay type: functional
[15] = test system: Rattus norvegicus; assay: Gastrotoxicity in 24 hrs fasted Wistar rat assessed as ulcer index at 150 mg/kg, po after 6 hrs; assay type: toxicity, organism-based; set-up: dose 150 mg/kg, route oral; conditions: in vivo; summary of the method: as §2
[16] = test system: Rattus norvegicus; assay: Antiinflammatory activity in Wistar rat model assessed as inhibition of carrageenan-induced paw edema at 20 mg/kg, po administered 30 mins prior to carrageenan challenge measured after 3 hrs; assay type: functional
[17] = test system: Rattus norvegicus; assay: Antiinflammatory activity in Wistar rat model assessed as inhibition of carrageenan-induced paw edema at 20 mg/kg, po administered 30 mins prior to carrageenan challenge measured after 5 hrs; assay type: functional
[18] = test system: Rattus norvegicus; assay: Antiinflammatory activity in Wistar rat model assessed as inhibition of carrageenan-induced paw edema at 20 mg/kg, po administered 30 mins prior to carrageenan challenge measured after 2 hrs; assay type: functional

SMILES | inhibition (INH) [1] [%] | Stability [2] | inhibition (INH) [3] [%] | inhibition (INH) [4] [%] | half-life [5] [h] | half-life [6] [h] | inhibition (INH) [7] [%] | inhibition (INH) [8] [%] | inhibition (INH) [9] [%] | logP [10] | UI [11] | inhibition in vivo at 20 mg/kg [12] [%] | inhibition in vivo at 20 mg/kg [13] [%] | inhibition in vivo at 20 mg/kg [14] [%] | UI [15] | inhibition in vivo at 20 mg/kg [16] [%] | inhibition in vivo at 20 mg/kg [17] [%] | inhibition in vivo at 20 mg/kg [18] [%]
CC(C)Cc1ccc(C(C)C(=O)OC2CC(C)CCC2C(C)C)cc1 (stereo unspecified) | 48.49 | Stable | 64.01 | 31.58 | 2.72 | 6.01 | 55 | 34.08 | 66.84 | 6.69 | 0.91 | – | – | – | – | – | – | –
C=CCc1ccc(OC(=O)C(C)c2ccc(CC(C)C)cc2)c(OC)c1 (racemic) | 48.06 | Stable | 56.17 | 27.93 | 1.34 | 2.84 | 55.26 | 31.43 | 60.33 | 5.63 | 1.08 | – | – | – | – | – | – | –
Cc1ccc(C(C)C)c(OC(=O)C(C)c2ccc(CC(C)C)cc2)c1 (racemic) | 47.63 | Stable | 61.5 | 29.36 | 2.42 | 5.19 | 55.17 | 32.52 | 64.01 | 6.27 | 0.83 | – | – | – | – | – | – | –
CC(C)Cc1ccc(C(C)C(=O)O)cc1 (racemic) [IBUPROFEN] | – | – | – | – | – | – | – | – | – | 3.71 | – | 47.6 | 18.3 | 44 | 2.41 | 40.9 | 46.8 | 22.1
